This note sets out measurements from ChEMBL document CHEMBL1147007, “Optimization of 2-aminothiazole derivatives as CCR4 antagonists” (Bioorg Med Chem Lett, 2006).

Bounds are passed on as bounds.

The target in series [1] is T1, C-C chemokine receptor type 4 (Homo sapiens, UniProt P51679).
T1 sequence (P51679 whole entry): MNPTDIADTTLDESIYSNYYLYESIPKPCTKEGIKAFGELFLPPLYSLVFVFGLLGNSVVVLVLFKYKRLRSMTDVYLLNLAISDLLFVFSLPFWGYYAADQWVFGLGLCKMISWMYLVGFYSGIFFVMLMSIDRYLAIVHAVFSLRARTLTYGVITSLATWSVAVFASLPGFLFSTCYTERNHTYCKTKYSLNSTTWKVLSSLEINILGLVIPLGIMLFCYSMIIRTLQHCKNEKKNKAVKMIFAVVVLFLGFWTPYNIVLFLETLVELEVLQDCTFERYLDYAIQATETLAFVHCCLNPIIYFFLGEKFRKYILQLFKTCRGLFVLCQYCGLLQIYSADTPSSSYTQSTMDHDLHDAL
Kind of series: Displacement of [125I]TARC from CCR4 expressed in human CEM cell line. The class given is cell-based, CCRF-CEM. In a few lines:
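CEM cells at 5 · 10^6/mL in RPMI-1640 with 0.5% BSA, incubated with compound (diluted in DMSO) and [125I]TARC diluted to 100 pM in buffer, 2 h at room temperature. Bound ligand collected by filtration through GF/B filters and counted by scintillation. Values are means of three experiments (standard deviation ±30%).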
A general note: Displacement assays read how much labelled ligand stays bound in the presence of the test substance.

Series [2] deals with T1, C-C chemokine receptor type 4. Kind of series: Displacement of [125I]MDC from CCR4 expressed in human CEM cell line. Format: cell-based, CCRF-CEM.
The nature of series [3]: Oral bioavailability in rat at 2 mg/kg, po. The class given is ADME, organism-based. The conditions noted are these: in vivo. In a few lines: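 Rats dosed by oral gavage at 2 mg/kg; oral bioavailability determined.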
The nature of series [4]: Clearance in rat at 0.5 mg/kg, iv. The arrangement: dose 0.5 mg/kg, route intravenous. Format: ADME, organism-based. The following applies: in vivo.
Series [5] in a line: Terminal half life in rat at 0.5 mg/kg, iv. Further details: dose 0.5 mg/kg, route intravenous. The class given is ADME, organism-based. The following applies: in vivo.

In the case of `NCc1csc(Nc2cccc3ccccc23)n1`, the IC50 (usually the concentration that inhibits the measured activity by half) in series [1] is more than 25000 nM.

Regarding `Cn1ccc2c(Nc3nc(C(C)(C)C)cs3)cccc21`, the IC50 in series [1] was 37 nM.

In series [1], `CC(C)(C)c1ccc(-c2csc(Nc3cccc4ccccc34)n2)cc1` returned an IC50 of 900 nM.

`CC(C)c1csc(Cc2cccc3ccccc23)n1` came in with an IC50 in series [1] of more than 25000 nM.

`CC(C)(C)c1csc(Nc2cccc3cccnc23)n1` displayed an IC50 in series [1] of more than 25000 nM.

Compound `CC(C)(C)c1csc(Nc2ccccc2)n1` yielded an IC50 in series [1] of 4500 nM.

As for `CC(C)c1ccccc1Nc1nc(C(C)(C)C)cs1`, in series [1], the IC50 was 440 nM.

On to `Cc1cccc(Nc2nc(C(C)(C)C)cs2)c1C`, for which the IC50 in series [1] worked out at 260 nM.

Regarding `CC(C)(C)c1coc(Nc2cccc3ccccc23)n1`, the IC50 in series [1] came out at 80 nM.

Take `Cc1cccc(Nc2cc(CN(Cc3ccccc3C(F)(F)F)CC3CCCCC3)no2)c1C`: in series [1], the IC50 stood at 12100 nM.

On to `CCNCc1csc(Nc2cccc3ccccc23)n1`, for which the IC50 in series [1] came out at 1000 nM.

With `CC(C)CN(Cc1csc(Nc2cccc3ccccc23)n1)CC(C)C`, the IC50 in series [1] came to 45 nM.

Regarding `CC(C)(C)c1csc(Nc2cccc3[nH]ccc23)n1`, in series [1], the 50% inhibitory concentration (IC50) worked out at 490 nM.

As to `CC(C)c1csc(Nc2cccc3ccccc23)n1`, the IC50 in series [1] was 170 nM.

Consider `c1ccc2c(Nc3nc(CN(CC4CCCCC4)CC4CCCCC4)cs3)cccc2c1`, for which the values for the IC50 in series [2] and in series [1] were 31 nM and 18 nM, respectively. For the same compound, the bioavailability (in general, the share of a dose that reaches the circulation, judged against a reference dose that is usually intravenous) in series [3] is 63%. Besides, the clearance (commonly the rate of elimination divided by the concentration) in series [4] is 17.8 mL/min/kg. Also, in series [5], the half-life (in general, the time in which the quantity being followed falls by half) was 3.6 h.

Compound `Cc1cccc(Nc2cccc(CN(Cc3ccccc3C(F)(F)F)CC3CCCCC3)n2)c1C` returned an IC50 in series [1] of 340 nM.

In the case of `Cc1csc(N(C)c2cccc3ccccc23)n1`, the IC50 in series [1] is more than 25000 nM.

Take `CC(C)(C)c1csc(Nc2cccc3ncccc23)n1`: the IC50 in series [1] stood at 300 nM.

In series [1], `Cc1cccc(Nc2cc(CN(Cc3ccccc3C(F)(F)F)CC3CCCCC3)n[nH]2)c1C` came in with an IC50 of more than 25000 nM.

In turn, `CC(C)(C)c1csc(Nc2cccc3c2CCCC3)n1` registered an IC50 in series [1] of 210 nM.

`c1ccc(-c2csc(Nc3cccc4ccccc34)n2)cc1` registered an IC50 in series [1] of 5500 nM.

For the compound `CCn1ccc2c(Nc3nc(C(C)(C)C)cs3)cccc21`, the IC50 in series [1] was 210 nM.

`CC(C)(C)c1ccnc(Nc2cccc3ccccc23)n1` yielded an IC50 in series [1] of more than 25000 nM.

As to `FC(F)(F)c1ccccc1CN(Cc1csc(Nc2cccc3ccccc23)n1)CC1CCCCC1`, the IC50 in series [1] is 14 nM.

Consider `CC(C)(C)c1csc(Nc2cccc3cnccc23)n1`, for which the IC50 in series [1] stood at 1500 nM.

Take `CC(C)(C)c1csc(Nc2cccc3ccccc23)n1`: the IC50 in series [1] was 80 nM.

As to `Cc1cccc(Nc2cc(CN(Cc3ccccc3C(F)(F)F)CC3CCCCC3)nn2C)c1C`, in series [1], the IC50 was found to be 370 nM.

In the case of `Cc1ccccc1Nc1nc(C(C)(C)C)cs1`, the IC50 in series [1] is 900 nM.

In the case of `Cc1csc(Nc2cccc3ccccc23)n1`, the IC50 in series [2] was determined as 3000 nM; in series [1] it was 1700 nM. Also, the bioavailability in series [3] stood at 2%. Moreover, the clearance in series [4] is 70 mL/min/kg. In addition, the half-life in series [5] is 0.4 h.

Compound `CC(C)(C)Cc1csc(Nc2cccc3ccccc23)n1` returned an IC50 in series [1] of 220 nM.

As to `Cc1cccc(Nc2nc(C(C)(C)C)cs2)c1`, in series [1], the 50% inhibitory concentration (IC50) amounted to 2000 nM.

Consider `CCN(CC)Cc1csc(Nc2cccc3ccccc23)n1`, for which, in series [1], the IC50 came out at 800 nM.
